The term IC50 denotes the concentration at which inhibition is half-maximal.

The values below come from ChEMBL document CHEMBL5321284, “Discovery of a First-in-Class Degrader for the Lipid Kinase PIKfyve” (J Med Chem, 2023).

The structures appear in SMILES notation. Activity calls are given as the source filed them. The calls are words filed in the database; no cut-off is given here.

The target in the first assay is T1, von Hippel-Lindau disease tumor suppressor/1-phosphatidylinositol 3-phosphate 5-kinase (Homo sapiens) (UniProt Q9Y2I7+P40337). Briefly: PROTAC activity at VHL/PIKfyve in human VCaP cells assessed as induction of PIKfyve degradation at 1 uM incubated for 24 hrs by immunoblot analysis. Type of assay: cell-based.
T1 sequence (P40337 whole entry partner): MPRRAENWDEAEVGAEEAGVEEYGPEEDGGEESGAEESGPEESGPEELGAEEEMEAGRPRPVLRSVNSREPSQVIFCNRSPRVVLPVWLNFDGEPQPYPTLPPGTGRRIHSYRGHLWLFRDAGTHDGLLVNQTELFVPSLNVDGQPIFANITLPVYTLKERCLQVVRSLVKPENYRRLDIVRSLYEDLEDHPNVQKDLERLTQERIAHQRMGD
T1 sequence (Q9Y2I7 2-2098 limits assumed): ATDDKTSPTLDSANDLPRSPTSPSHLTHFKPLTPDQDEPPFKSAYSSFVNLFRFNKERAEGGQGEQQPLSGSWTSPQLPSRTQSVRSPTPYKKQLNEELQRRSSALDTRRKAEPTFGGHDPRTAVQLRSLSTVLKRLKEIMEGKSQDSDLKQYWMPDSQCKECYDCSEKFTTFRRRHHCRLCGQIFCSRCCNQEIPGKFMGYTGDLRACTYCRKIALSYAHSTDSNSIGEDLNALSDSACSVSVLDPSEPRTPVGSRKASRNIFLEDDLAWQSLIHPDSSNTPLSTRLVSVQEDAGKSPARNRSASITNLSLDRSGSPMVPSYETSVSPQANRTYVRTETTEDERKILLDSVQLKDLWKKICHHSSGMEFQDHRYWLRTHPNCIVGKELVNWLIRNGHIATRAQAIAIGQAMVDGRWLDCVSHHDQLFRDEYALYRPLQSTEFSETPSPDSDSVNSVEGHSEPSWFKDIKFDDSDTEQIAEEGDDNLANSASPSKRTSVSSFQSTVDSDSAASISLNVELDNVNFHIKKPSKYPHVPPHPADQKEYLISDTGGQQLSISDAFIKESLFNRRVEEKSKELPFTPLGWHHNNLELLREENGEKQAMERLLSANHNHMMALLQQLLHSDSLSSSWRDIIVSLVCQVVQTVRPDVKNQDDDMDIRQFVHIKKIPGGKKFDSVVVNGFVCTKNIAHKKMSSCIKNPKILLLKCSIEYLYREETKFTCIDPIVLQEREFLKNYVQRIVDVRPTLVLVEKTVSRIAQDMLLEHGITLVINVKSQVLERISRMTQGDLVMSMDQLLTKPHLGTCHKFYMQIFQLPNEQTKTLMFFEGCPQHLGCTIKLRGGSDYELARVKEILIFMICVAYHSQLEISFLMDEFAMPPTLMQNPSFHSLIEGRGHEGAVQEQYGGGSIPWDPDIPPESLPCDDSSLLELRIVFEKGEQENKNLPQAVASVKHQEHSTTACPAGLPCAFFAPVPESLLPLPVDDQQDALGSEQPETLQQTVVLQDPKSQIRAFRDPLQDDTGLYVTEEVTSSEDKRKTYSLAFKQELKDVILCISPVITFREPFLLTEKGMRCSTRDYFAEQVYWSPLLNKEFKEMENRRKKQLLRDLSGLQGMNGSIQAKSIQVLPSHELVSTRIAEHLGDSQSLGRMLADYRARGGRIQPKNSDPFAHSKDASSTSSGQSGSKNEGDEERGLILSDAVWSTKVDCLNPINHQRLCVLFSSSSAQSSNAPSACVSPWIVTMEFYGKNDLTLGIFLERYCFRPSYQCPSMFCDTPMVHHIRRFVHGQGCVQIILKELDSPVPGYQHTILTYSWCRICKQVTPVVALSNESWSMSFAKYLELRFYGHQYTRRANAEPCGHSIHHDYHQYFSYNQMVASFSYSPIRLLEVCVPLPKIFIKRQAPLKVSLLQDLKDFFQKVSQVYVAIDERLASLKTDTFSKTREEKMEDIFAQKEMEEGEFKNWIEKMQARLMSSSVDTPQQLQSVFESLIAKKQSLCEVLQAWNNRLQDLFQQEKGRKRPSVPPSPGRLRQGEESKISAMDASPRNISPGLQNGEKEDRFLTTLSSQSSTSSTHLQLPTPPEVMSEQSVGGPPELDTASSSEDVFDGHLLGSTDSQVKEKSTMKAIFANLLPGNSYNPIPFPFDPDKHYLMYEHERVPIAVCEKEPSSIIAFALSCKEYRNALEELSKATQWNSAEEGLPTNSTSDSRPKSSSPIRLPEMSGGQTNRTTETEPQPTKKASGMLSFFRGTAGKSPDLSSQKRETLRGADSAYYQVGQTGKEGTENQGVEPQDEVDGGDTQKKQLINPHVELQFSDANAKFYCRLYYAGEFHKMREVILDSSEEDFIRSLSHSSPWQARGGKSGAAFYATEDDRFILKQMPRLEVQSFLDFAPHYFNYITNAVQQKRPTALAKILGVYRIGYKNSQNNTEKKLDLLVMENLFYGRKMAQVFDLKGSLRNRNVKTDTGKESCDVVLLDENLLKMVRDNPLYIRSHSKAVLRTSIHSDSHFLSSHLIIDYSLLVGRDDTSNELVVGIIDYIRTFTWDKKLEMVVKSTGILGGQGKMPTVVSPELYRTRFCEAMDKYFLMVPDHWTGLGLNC
Details: not given
The gist of the method: (§1)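 VCaP cells treated 24 h at 0.1 or 1.0 µM; percent PIKfyve degradation determined by immunoblotting.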
Background: Immunoblotting shows a protein as a band on a membrane.
On to `Cc1cccc(/C=N/Nc2cc(N3CCOCC3)nc(OCCNC(=O)CCCCC(=O)N[C@H](C(=O)N3C[C@H](O)C[C@H]3C(=O)NCc3ccc(-c4scnc4C)cc3)C(C)(C)C)n2)c1`, for which the Activity amounted to 10%.

As to `Cc1cccc(/C=N/Nc2cc(N3CCOCC3)nc(OCCc3ccc(NC(=O)CCCCCCCCC(=O)N[C@H](C(=O)N4C[C@H](O)C[C@H]4C(=O)NCc4ccc(-c5scnc5C)cc4)C(C)(C)C)cc3)n2)c1`, the Activity was 45%.

For `Cc1cccc(/C=N/Nc2cc(N3CCOCC3)nc(OCCc3ccc(NC(=O)CCCCC(=O)N[C@H](C(=O)N4C[C@H](O)C[C@H]4C(=O)N[C@@H](C)c4ccc(-c5scnc5C)cc4)C(C)(C)C)cc3)n2)c1`, the Activity was 44%.

For `Cc1cccc(/C=N/Nc2cc(N3CCOCC3)nc(OCCNC(=O)CCCC(=O)N[C@H](C(=O)N3C[C@H](O)C[C@H]3C(=O)NCc3ccc(-c4scnc4C)cc3)C(C)(C)C)n2)c1`, the Activity was 0%.

For `Cc1cccc(/C=N/Nc2cc(N3CCOCC3)nc(OCCc3ccc(NC(=O)CCCCCCC(=O)N[C@H](C(=O)N4C[C@H](O)C[C@H]4C(=O)NCc4ccc(-c5scnc5C)cc4)C(C)(C)C)cc3)n2)c1`, the Activity came to 19%.

For `Cc1cccc(/C=N/Nc2cc(N3CCOCC3)nc(OCCNC(=O)CC(=O)N[C@H](C(=O)N3C[C@H](O)C[C@H]3C(=O)NCc3ccc(-c4scnc4C)cc3)C(C)(C)C)n2)c1`, the Activity is 0%.

For the molecule `Cc1cccc(/C=N/Nc2cc(N3CCOCC3)nc(OCCc3ccc(NC(=O)CCCCCCCC(=O)N[C@H](C(=O)N4C[C@H](O)C[C@H]4C(=O)NCc4ccc(-c5scnc5C)cc4)C(C)(C)C)cc3)n2)c1`, the Activity came out at 92%.

With `Cc1cccc(/C=N/Nc2cc(N3CCOCC3)nc(OCCc3ccc(NC(=O)CCC(=O)N[C@H](C(=O)N4C[C@H](O)C[C@H]4C(=O)NCc4ccc(-c5scnc5C)cc4)C(C)(C)C)cc3)n2)c1`, the Activity was 8%.

Turning to `Cc1cccc(/C=N/Nc2cc(N3CCOCC3)nc(OCCc3ccc(NC(=O)CCCCCC(=O)N[C@H](C(=O)N4C[C@H](O)C[C@H]4C(=O)NCc4ccc(-c5scnc5C)cc4)C(C)(C)C)cc3)n2)c1`, the Activity was found to be 75%.

Turning to `Cc1cccc(/C=N/Nc2cc(N3CCOCC3)nc(OCCNC(=O)CCC(=O)N[C@H](C(=O)N3C[C@H](O)C[C@H]3C(=O)NCc3ccc(-c4scnc4C)cc3)C(C)(C)C)n2)c1`, the Activity came to 0%.

For a further assay, the target named is T1, von Hippel-Lindau disease tumor suppressor/1-phosphatidylinositol 3-phosphate 5-kinase (Homo sapiens). Kind of assay: PROTAC activity at VHL/PIKfyve in human VCaP cells assessed as induction of PIKfyve degradation at 0.1 uM incubated for 24 hrs by immunoblot analysis.
Details: not given
The class given is cell-based. The gist of the method:
as §1
For the molecule `Cc1cccc(/C=N/Nc2cc(N3CCOCC3)nc(OCCNC(=O)CCCCC(=O)N[C@H](C(=O)N3C[C@H](O)C[C@H]3C(=O)NCc3ccc(-c4scnc4C)cc3)C(C)(C)C)n2)c1`, the Activity came to 0%.

As to `Cc1cccc(/C=N/Nc2cc(N3CCOCC3)nc(OCCc3ccc(NC(=O)CCCCCCCCC(=O)N[C@H](C(=O)N4C[C@H](O)C[C@H]4C(=O)NCc4ccc(-c5scnc5C)cc4)C(C)(C)C)cc3)n2)c1`, the Activity came out at 81%.

In the case of `Cc1cccc(/C=N/Nc2cc(N3CCOCC3)nc(OCCc3ccc(NC(=O)CCCCC(=O)N[C@H](C(=O)N4C[C@H](O)C[C@H]4C(=O)N[C@@H](C)c4ccc(-c5scnc5C)cc4)C(C)(C)C)cc3)n2)c1`, the Activity came to 47%.

As to `Cc1cccc(/C=N/Nc2cc(N3CCOCC3)nc(OCCNC(=O)CCCC(=O)N[C@H](C(=O)N3C[C@H](O)C[C@H]3C(=O)NCc3ccc(-c4scnc4C)cc3)C(C)(C)C)n2)c1`, the Activity stood at 0%.

As for `Cc1cccc(/C=N/Nc2cc(N3CCOCC3)nc(OCCc3ccc(NC(=O)CCCCCCC(=O)N[C@H](C(=O)N4C[C@H](O)C[C@H]4C(=O)NCc4ccc(-c5scnc5C)cc4)C(C)(C)C)cc3)n2)c1`, the Activity is 26%.

For `Cc1cccc(/C=N/Nc2cc(N3CCOCC3)nc(OCCNC(=O)CC(=O)N[C@H](C(=O)N3C[C@H](O)C[C@H]3C(=O)NCc3ccc(-c4scnc4C)cc3)C(C)(C)C)n2)c1`, the Activity was found to be 0%.

In the case of `Cc1cccc(/C=N/Nc2cc(N3CCOCC3)nc(OCCc3ccc(NC(=O)CCCCCCCC(=O)N[C@H](C(=O)N4C[C@H](O)C[C@H]4C(=O)NCc4ccc(-c5scnc5C)cc4)C(C)(C)C)cc3)n2)c1`, the Activity stood at 84%.

For `Cc1cccc(/C=N/Nc2cc(N3CCOCC3)nc(OCCc3ccc(NC(=O)CCC(=O)N[C@H](C(=O)N4C[C@H](O)C[C@H]4C(=O)NCc4ccc(-c5scnc5C)cc4)C(C)(C)C)cc3)n2)c1`, the Activity turned out to be 0%.

Turning to `Cc1cccc(/C=N/Nc2cc(N3CCOCC3)nc(OCCc3ccc(NC(=O)CCCCCC(=O)N[C@H](C(=O)N4C[C@H](O)C[C@H]4C(=O)NCc4ccc(-c5scnc5C)cc4)C(C)(C)C)cc3)n2)c1`, the Activity is 90%.

On to `Cc1cccc(/C=N/Nc2cc(N3CCOCC3)nc(OCCNC(=O)CCC(=O)N[C@H](C(=O)N3C[C@H](O)C[C@H]3C(=O)NCc3ccc(-c4scnc4C)cc3)C(C)(C)C)n2)c1`, for which the Activity came out at 0%.

Another assay concerns DU-145. Kind of assay: Induction of massive cytoplasmic vacuolization in human RFP-labeled DU-145 cells incubated for 24 hrs. The class given is functional, cell-based. To be noted: dose 100-3000 nM. The method, boiled down: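 RFP-labeled DU145 cells treated 24 h (300 nM shown); vacuole area per cell quantified from images.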
On to `Cc1cccc(/C=N/Nc2cc(N3CCOCC3)nc(OCCc3ccccn3)n2)c1` [APILIMOD], for which the Activity result is “Dose-Dependent Effect”.

The subject of another assay is VCaP. Kind of assay: Antiproliferative activity against human VCaP cells assessed as inhibition of cell proliferation incubated for 24 hrs followed by culturing in compound-free medium for 2 weeks by crystal violet staining based analysis. The class given is functional.
Details: not given
The gist of the method: (§2)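 VCaP cells exposed either 24 h then washed and chased 2 weeks in compound-free medium, or continuously for 2 weeks; long-term viability visualized by crystal violet staining; IC50 calculated for each condition.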
As for `Cc1cccc(/C=N/Nc2cc(N3CCOCC3)nc(OCCc3ccccn3)n2)c1` [APILIMOD], the IC50 amounted to 1190 nM.

A further assay has as its system VCaP. Briefly: Antiproliferative activity against human VCaP cells assessed as inhibition of cell proliferation incubated for 2 weeks by crystal violet staining based analysis. Type of assay: functional. To be noted: 336 h. The method, boiled down:
as §2
For the molecule `Cc1cccc(/C=N/Nc2cc(N3CCOCC3)nc(OCCc3ccccn3)n2)c1` [APILIMOD], the IC50 came out at 254 nM.

The next assay concerns VCaP. Kind of assay: Inhibition of autophagy in human VCaP cells assessed as increase in LC3A/B expression at 100 to 300 nM incubated for 4 hrs followed by culturing in compound-free medium for 72 hrs by immunoblot analysis. The class given is functional, cell-based. To be noted: dose 100-300 nM. The method, boiled down:
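VCaP cells treated 4 h, compounds removed, cultured 72 h in compound-free medium; whole cell lysates immunoblotted for PIKfyve, LC3A/B and GAPDH (RIPA lysis, 4–12% Bis-Tris gels, PVDF, ECL).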
Consider `Cc1cccc(/C=N/Nc2cc(N3CCOCC3)nc(OCCc3ccccn3)n2)c1` [APILIMOD], for which the inhibition entry was “inactive”.

For the next assay, the system named is DU-145. Kind of assay: Induction of massive cytoplasmic vacuolization in human RFP-labeled DU-145 cells at 300 nM incubated for 4 hrs. Type of assay: functional, cell-based.
Details: not given
Turning to `Cc1cccc(/C=N/Nc2cc(N3CCOCC3)nc(OCCc3ccccn3)n2)c1` [APILIMOD], the result was Active.
